Measured values published in ChEMBL document CHEMBL1240380, “Acinetobacter baumannii increases tolerance to antibiotics in response to monovalent cations” (Antimicrob Agents Chemother, 2010).
Active and inactive are the calls of the source. The calls are words filed in the database; no cut-off is given here.

Experiments:
[1] = system: Acinetobacter baumannii; experiment: Antibacterial activity against Acinetobacter baumannii isolate 2898 isolated from human ankle; format: functional, organism-based
[2] = system: Acinetobacter baumannii; experiment: Antibacterial activity against Acinetobacter baumannii isolate 510 isolated from human sputum; format: functional, organism-based
[3] = system: Acinetobacter baumannii; experiment: Antibacterial activity against Acinetobacter baumannii isolate 2824 isolated from human urine; format: functional, organism-based
[4] = system: Acinetobacter baumannii; experiment: Antibacterial activity against Acinetobacter baumannii ATCC 17978 isolated from human CSF; format: functional, organism-based
[5] = system: Acinetobacter baumannii; experiment: Antibacterial activity against Acinetobacter baumannii isolate 5191 isolated from human urine; format: functional, organism-based
[6] = system: Acinetobacter baumannii; experiment: Antibacterial activity against Acinetobacter baumannii isolate 4860 isolated from human urine; format: functional, organism-based
[7] = system: Acinetobacter baumannii; experiment: Antibacterial activity against Acinetobacter baumannii ATCC 17978 assessed as bacterial growth at 4.5 mg/L in presence of 150 mM NaCl; format: functional
Method in brief: (§1)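 Overnight cultures were diluted 1:100 in NaCl-free MHB and grown to OD600 0.4. They were then diluted to 10^5 CFU/ml in MHB with or without 150 mM NaCl, plus or minus antibiotic. Growth was run in triplicate for 12 h at 37°C with shaking at 180 rpm, and OD600 was read every 2 h.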

[8] = system: Acinetobacter baumannii; experiment: Antibacterial activity against Acinetobacter baumannii using MHB medium assessed as bacterial growth at 4.5 mg/L after 12 hrs in presence of 30 mg/L efflux pump inhibitor PAbetaN; format: functional, organism-based
[9] = system: Acinetobacter baumannii; experiment: Antibacterial activity against Acinetobacter baumannii using MHB medium with 150 mM assessed as bacterial growth at 4.5 mg/L after 12 hrs in presence of 30 mg/L efflux pump inhibitor PAbetaN; format: functional, organism-based
[10] = system: Acinetobacter baumannii; experiment: Antibacterial activity against Acinetobacter baumannii using MHB medium assessed as bacterial growth at 4.5 mg/L in presence of 150 mM of KCl; format: functional, organism-based
Method in brief: as §1, with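 “Growth-curve challenge with 150 mM KCl in place of NaCl. Overnight” for “Overnight”, “KCl,” for “NaCl,”, “plus” for “plus or minus”, “Cultures ran” for “Growth was run”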

Structure (SMILES) | Activity [1] | Activity [2] | Activity [3] | Activity [4] | Activity [5] | Activity [6] | Activity [7] | Activity [8] | Activity [9] | Activity [10]
NC[C@H]1O[C@H](O[C@H]2[C@H](O)[C@@H](O[C@H]3O[C@H](CO)[C@@H](O)[C@H](N)[C@H]3O)[C@H](N)C[C@@H]2N)[C@H](N)C[C@@H]1O | inactive | inactive | inactive | Active | inactive | inactive | – | – | – | –
CN(C)[C@@H]1C(O)=C(C(N)=O)C(=O)[C@@]2(O)C(O)=C3C(=O)c4c(O)cccc4[C@@](C)(O)[C@H]3C[C@@H]12 | – | – | inactive | – | inactive | inactive | – | – | – | –
C[C@H]1[C@H](NC(=O)/C(=N\OC(C)(C)C(=O)O)c2csc(N)n2)C(=O)N1S(=O)(=O)O | inactive | inactive | inactive | inactive | inactive | inactive | – | – | – | –
NCC[C@H](O)C(=O)N[C@@H]1C[C@H](N)[C@@H](O[C@H]2O[C@H](CN)[C@@H](O)[C@H](O)[C@H]2O)[C@H](O)[C@H]1O[C@H]1O[C@H](CO)[C@@H](O)[C@H](N)[C@H]1O | inactive | inactive | inactive | Active | inactive | inactive | inactive | Active | inactive | inactive
CO/N=C(\C(=O)N[C@@H]1C(=O)N2C(C(=O)O)=C(CSc3nc(=O)c(O)nn3C)CS[C@H]12)c1csc(N)n1 | inactive | inactive | inactive | – | inactive | inactive | – | – | – | –
C[C@@H](O)[C@H]1C(=O)N2C(C(=O)O)=C(S[C@@H]3CN[C@H](C(=O)N(C)C)C3)[C@H](C)[C@H]12 | Active | Active | Active | Active | – | – | – | – | – | –
CO/N=C(\C(=O)N[C@@H]1C(=O)N2C(C(=O)[O-])=C(C[N+]3(C)CCCC3)CS[C@H]12)c1csc(N)n1 | inactive | inactive | inactive | Active | inactive | inactive | – | – | – | –
